Test results taken from article PMC10281356 (Drug Delivery, 2023).

How the values were obtained:
HepG2 cells = assay: MTT cytotoxicity assay on HepG2 cells; type: cell-based, human; conditions: peptide alone at 50 and 25 μg/mL, 24 h, n = 3
Method in brief: (§1)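 Peptide vectors, PEGylated or not, were added alone at a series of concentrations to A549 or HepG2 cells, followed by MTT read-out. Viability (%) was calculated from absorbance of treated cells relative to untreated cells. Data given as mean ± SEM (n = 3) and compared by one-way ANOVA with Tukey's post-hoc test.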

A549 cells = assay: MTT cytotoxicity assay on A549 cells; type: cell-based, human; conditions: peptide alone at 50 and 25 μg/mL, 24 h, n = 3
Method in brief: as §1

EGFP and luciferase mRNA = assay: Gel retardation assay, vector-mRNA binding; conditions: agarose gel electrophoresis
Method in brief: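 Test compounds (peptide vectors, with or without PEG) mixed with EGFP or luciferase mRNA at 0.5:1 to 15:1 (w/w) to form self-assemblies. Run on agarose gel in 1× TAE at 140 V for 40 min. Stained with GelRed and imaged under UV. Unbound mRNA served as control. Complete binding was taken as loss of the free mRNA band.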

- mRNA affinity compared with non-PEGylated LA peptide (EGFP and luciferase mRNA): comparable
Substance: (PEG24)-KKALLAHALHLLA LLALHLAHALKKA-NH2 [PEG24LA, PEG24-LAH4-L1]
- cytotoxicity of peptide compared with non-PEGylated LA peptide (HepG2 cells): significantly lower
- cytotoxicity of peptide compared with non-PEGylated LA peptide (A549 cells): significantly lower
